Results taken from ChEMBL document CHEMBL5346861, “Designing quinoline-isoniazid hybrids as potent anti-tubercular agents inhibiting mycolic acid biosynthesis” (Eur J Med Chem, 2022).
≈ marks a conversion by molar mass, not a printed value. Calls of active or inactive are those of the source. No cut-off for these calls is given here.

Legend:
[1] = Cytotoxicity against human THP-1 cells assessed as reduction in cell viability measured after 24 hrs by resazurin staining based analysis; type: toxicity
Summary of the method: (§1)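 THP-1 monocytes differentiated with 20 ng/mL PMA for 48 hrs at 1×10^5 cells/well. Compounds added by serial dilution from 100 µg/mL for 24 or 72 hrs at 37 °C and 5% CO₂. Resazurin 10% for 4 hrs, fluorescence at ex 540/em 590 nm. Mean of three independent experiments in triplicate. INH and RFB reference drugs.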

[2] = test system: Mycobacterium tuberculosis; assay: Antimycobacterial activity against Mycobacterium tuberculosis mc2 6230 assessed as reduction in log10 CFU at 5 times of MIC measured after 3 days by time-killing kinetics assay; type: functional; conditions: time 3 day
Summary of the method: (§2)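 Exposed to 1x, 5x or 20x MIC at 37 °C for up to 6 days. Serial dilutions plated on 7H10/OADC/pantothenate and colonies counted after 3 weeks. Mean of four independent experiments in technical triplicate, with SD. DMSO negative control.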

[3] = test system: Mycobacterium tuberculosis; assay: Antimycobacterial activity against Mycobacterium tuberculosis mc2 6230 assessed as inhibition of bacterial growth measured after 7 days by broth dilution method; type: functional; conditions: mc2 6230, 168 h, time 7 day
Summary of the method: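 Pantothenate auxotroph carrying empty pMV261. 2-fold serial dilutions, 37 °C, no agitation, 7 days. MIC99 is the lowest concentration with no turbidity change. DMSO vehicle control.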

Mycobacterium marinum = assay: Antimycobacterial activity against Mycobacterium marinum M strain assessed as inhibition of bacterial growth measured after 6 days by broth dilution method; type: functional; conditions: 144 h, time 6 day
Summary of the method: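 MIC99 by 2-fold serial broth dilution in 7H9 with 10% OADC and 0.025% tyloxapol. Inoculum 5.10⁶ CFU/mL. Incubated without agitation at 30 °C, scored for no turbidity change after 6 days. DMSO vehicle control.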

[4] = test system: Mycobacteroides abscessus; assay: Antimycobacterial activity against Mycobacterium abscessus CIP104536 smooth variant assessed as inhibition of bacterial growth measured after 4 days by broth dilution method; type: functional; conditions: CIP104536, 96 h, time 4 day
Summary of the method: (§3)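 MIC99 by CLSI broth 2-fold serial dilution in CaMHB. Inoculum 5.10⁶ CFU/mL. Incubated at 30 °C and read by turbidity after 4 days. DMSO vehicle control, INH reference.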

[5] = test system: Mycobacteroides abscessus; assay: Antimycobacterial activity against Mycobacterium abscessus CIP104536 rough variant assessed as inhibition of bacterial growth measured after 4 days by broth dilution method; type: functional; conditions: CIP104536, 96 h, time 4 day; summary of the method: as §3
[6] = test system: Mycobacterium tuberculosis; assay: Antimycobacterial activity against Mycobacterium tuberculosis mc2 6230 assessed as reduction in log10 CFU at 1 time of MIC measured after 6 days by time-killing kinetics assay; type: functional, organism-based; conditions: time 6.0 day; summary of the method: as §2
[7] = test system: Mycobacterium tuberculosis; assay: Antimycobacterial activity against Mycobacterium tuberculosis mc2 6230 assessed as reduction in log10 CFU at 20 times of MIC measured after 6 days by time-killing kinetics assay; type: functional; conditions: time 6 day; summary of the method: as §2
[8] = Cytotoxicity against human THP-1 cells assessed as reduction in cell viability measured after 72 hrs by resazurin staining based analysis; type: toxicity; summary of the method: as §1
[9] = test system: Mycobacterium tuberculosis; assay: Inhibition of mycolic acid biosynthesis in Mycobacterium tuberculosis mc2 6230 assessed as decrease in alpha-mycolic acid incubated for 15 mins followed by 14C-labeled acetate addition measured after 7 hrs by TLC analysis; type: functional, organism-based; conditions: time 435.0 min
[10] = test system: Mycobacterium tuberculosis; assay: Inhibition of mycolic acid biosynthesis in Mycobacterium tuberculosis mc2 6230 assessed as decrease in methoxy-mycolic acid incubated for 15 mins followed by 14C-labeled acetate addition measured after 7 hrs by TLC analysis; type: functional, organism-based; conditions: time 435.0 min
[11] = test system: Mycobacterium tuberculosis; assay: Inhibition of mycolic acid biosynthesis in Mycobacterium tuberculosis mc2 6230 assessed as decrease in keto-mycolic acid incubated for 15 mins followed by 14C-labeled acetate addition measured after 7 hrs by TLC analysis; type: functional, organism-based; conditions: time 435.0 min
[12] = test system: Mycobacterium tuberculosis; assay: Inhibition of fatty acid methyl esters production in Mycobacterium tuberculosis mc2 6230 incubated for 15 mins followed by 14C-labeled acetate addition measured after 7 hrs by TLC analysis; type: functional; conditions: time 435.0 min
[13] = test system: Mycobacterium tuberculosis; assay: Inhibition of mycolic acid biosynthesis in Mycobacterium tuberculosis mc2 6230 assessed as decrease in alpha-mycolic acid at 1.25 ug/ml incubated for 15 mins followed by 14C-labeled acetate addition measured after 7 hrs by TLC analysis; type: functional, organism-based; conditions: dose 1.25 µg/ml, time 435.0 min
[14] = test system: Mycobacterium tuberculosis; assay: Inhibition of mycolic acid biosynthesis in Mycobacterium tuberculosis mc2 6230 assessed as decrease in methoxy-mycolic acid at 1.25 ug/ml incubated for 15 mins followed by 14C-labeled acetate addition measured after 7 hrs by TLC analysis; type: functional, organism-based; conditions: dose 1.25 µg/ml, time 435.0 min
[15] = test system: Mycobacterium tuberculosis; assay: Inhibition of mycolic acid biosynthesis in Mycobacterium tuberculosis mc2 6230 assessed as decrease in keto-mycolic acid at 1.25 ug/ml incubated for 15 mins followed by 14C-labeled acetate addition measured after 7 hrs by TLC analysis; type: functional, organism-based; conditions: dose 1.25 µg/ml, time 435.0 min
[16] = test system: Mycobacterium tuberculosis; assay: Antimycobacterial activity against Mycobacterium tuberculosis mc2 6230 assessed as inhibition of bacterial growth at 1 ug/ml measured after 7 days by broth dilution method; type: functional, organism-based; conditions: dose 1.0 µg/ml, time 7.0 day
Vero = assay: Cytotoxicity against African green monkey Vero cells assessed as reduction in cell viability measured after 24 hrs by resazurin staining based analysis; type: toxicity; conditions: chlorocebus sabaeus
Summary of the method: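 Vero cells in RPMI 1640 with 10% FCS, 2×10^4 cells/well, adhered overnight at 37 °C and 5% CO₂. Compounds added at 100 to 0.78 µg/mL for 24 hrs. 10% resazurin added for 4 hrs, fluorescence read at ex 540/em 590 nm.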

[17] = Selectivity index, […] Mycobacterium tuberculosis H37Rv to CC50 for cytotoxicity against human THP-1 cells; type: toxicity, cell-based; conditions: read-out: Selectivity Index
[18] = Selectivity index, […] Mycobacterium marinum M strain to CC50 for cytotoxicity against human THP-1 cells; type: toxicity, cell-based; conditions: read-out: Selectivity Index
[19] = Selectivity index, […] Mycobacterium abscessus CIP104536 smooth variant to CC50 for cytotoxicity against human THP-1 cells; type: toxicity, cell-based; conditions: read-out: Selectivity Index
[20] = Selectivity index, […] Mycobacterium abscessus CIP104536 rough variant to CC50 for cytotoxicity against human THP-1 cells; type: toxicity, cell-based; conditions: read-out: Selectivity Index
[21] = test system: Mycobacterium tuberculosis; assay: Antimycobacterial activity against Mycobacterium tuberculosis H37Rv assessed as inhibition of bacterial growth; type: functional

## CO[C@H]1/C=C/O[C@@]2(C)Oc3c(C)c(O)c4c(c3C2=O)C2=NC3(CCN(CC(C)C)CC3)NC2=C(NC(=O)/C(C)=C\C=C\[C@H](C)[C@H](O)[C@@H](C)[C@@H](O)[C@@H](C)[C@H](OC(C)=O)[C@@H]1C)C4=O [RIFABUTIN]
[1]
  CC50 at 24 h: 60 µg/mL (≈ 70.8 µM)

## O=C(N/N=C/c1ccccc1-n1cc(CN2CCN(c3ccnc4cc(Cl)ccc34)CC2)nn1)c1ccncc1
[2]
  Activity: 2 log10CFU/ml
[3]
  MIC: 0.25 µg/mL (≈ 0.453 µM)
Mycobacterium marinum
  MIC: 50 µg/mL (≈ 90.6 µM)
[4]
  MIC: > 200 µg/mL
[5]
  MIC: > 200 µg/mL
[6]
  Activity: Active
[7]
  Activity: ~3 log10CFU/ml
[1]
  CC50 at 24 h: 13 µg/mL (≈ 23.5 µM)
[8]
  CC50 at 72 h: 18 µg/mL (≈ 32.6 µM)
[9]
  inhibition: Dose-Dependent Effect
[10]
  inhibition: Dose-Dependent Effect
[11]
  inhibition: Dose-Dependent Effect
[12]
  inhibition: inactive
[13]
  inhibition: Active
[14]
  inhibition: Active
[15]
  inhibition: Active
[16]
  Activity: Active

## O=C(N/N=C/c1ccc(OCc2cn(-c3ccnc4cc(Cl)ccc34)nn2)cc1)c1cccnc1
[3]
  MIC: > 200 µg/mL

## O=C(N/N=C/c1ccc(OCc2cn(-c3ccnc4cc(Cl)ccc34)nn2)cc1)c1cnccn1
[3]
  MIC: > 200 µg/mL

## O=C(N/N=C/c1ccccc1-n1cc(CN2CCN(c3ccnc4cc(Cl)ccc34)CC2)nn1)c1cccnc1
[3]
  MIC: > 200 µg/mL

## COc1cc(C=O)ccc1OCc1cn(-c2ccnc3cc(Cl)ccc23)nn1
[3]
  MIC: > 200 µg/mL

## O=C(N/N=C/c1ccc(OCc2cn(CCCNc3ccnc4cc(Cl)ccc34)nn2)cc1)c1cnccn1
[3]
  MIC: > 200 µg/mL

## O=C(N/N=C/c1ccc(OCc2cn(CCCNc3ccnc4cc(Cl)ccc34)nn2)cc1)c1ccncc1
[2]
  Activity: 2 log10CFU/ml
[3]
  MIC: 0.5 µg/mL (≈ 0.924 µM)
Mycobacterium marinum
  MIC: 50 µg/mL (≈ 92.4 µM)
[4]
  MIC: > 200 µg/mL
[5]
  MIC: > 200 µg/mL
[6]
  Activity: Active
[7]
  Activity: ~3 log10CFU/ml
[1]
  CC50 at 24 h: > 100 µg/mL
Vero
  Activity: Non-Toxic
[8]
  CC50 at 72 h: 67 µg/mL (≈ 124 µM)
[16]
  Activity: Active

## O=C(N/N=C/c1ccc(OCc2cn(-c3ccnc4cc(Cl)ccc34)nn2)cc1)c1ccncc1
[2]
  Activity: 2 log10CFU/ml
[3]
  MIC: 0.25 µg/mL (≈ 0.517 µM)
Mycobacterium marinum
  MIC: > 200 µg/mL
[4]
  MIC: > 200 µg/mL
[5]
  MIC: > 200 µg/mL
[6]
  Activity: Active
[7]
  Activity: ~3 log10CFU/ml
[1]
  CC50 at 24 h: > 100 µg/mL
Vero
  Activity: Non-Toxic
[8]
  CC50 at 72 h: > 100 µg/mL
[17]
  selectivity ratio: > 200
[18]
  selectivity ratio: > 200
[19]
  selectivity ratio: > 200
[20]
  selectivity ratio: > 200
[16]
  Activity: Active

## COc1cc(/C=N/NC(=O)c2ccncc2)ccc1OCc1cn(CCCNc2ccnc3cc(Cl)ccc23)nn1
[2]
  Activity: 2 log10CFU/ml
[3]
  MIC: 0.25 µg/mL (≈ 0.438 µM)
Mycobacterium marinum
  MIC: 100 µg/mL (≈ 175 µM)
[4]
  MIC: > 200 µg/mL
[5]
  MIC: > 200 µg/mL
[6]
  Activity: Active
[7]
  Activity: ~3 log10CFU/ml
[1]
  CC50 at 24 h: > 100 µg/mL
Vero
  Activity: Non-Toxic
[8]
  CC50 at 72 h: > 100 µg/mL
[17]
  selectivity ratio: > 200
[18]
  selectivity ratio: > 200
[19]
  selectivity ratio: > 200
[20]
  selectivity ratio: > 200
[16]
  Activity: Active

## O=Cc1ccccc1-n1cc(CN2CCN(c3ccnc4cc(Cl)ccc34)CC2)nn1
[3]
  MIC: 100 µg/mL (≈ 231 µM)
Mycobacterium marinum
  MIC: > 200 µg/mL
[4]
  MIC: > 200 µg/mL
[5]
  MIC: > 200 µg/mL

## Clc1ccc2c(N3CCNCC3)ccnc2c1
[3]
  MIC: 92 µg/mL (≈ 371 µM)

## COc1cc(C=O)ccc1OCc1cn(CCCNc2ccnc3cc(Cl)ccc23)nn1
[3]
  MIC: > 200 µg/mL

## COc1cc(/C=N/NC(=O)c2cnccn2)ccc1OCc1cn(CCNc2ccnc3cc(Cl)ccc23)nn1
[3]
  MIC: > 200 µg/mL

## COc1cc(/C=N/NC(=O)c2cccnc2)ccc1OCc1cn(CCCNc2ccnc3cc(Cl)ccc23)nn1
[3]
  MIC: > 200 µg/mL

## CC(C)c1ccc(-c2nc(CN3CCN(c4ccnc5cc(Cl)ccc45)CC3)no2)cc1
[21]
  MIC: 1.11 µM (≈ 0.497 µg/mL)
